Measured values: publication PMC7498158 (Journal of Medicinal Chemistry, 2020)

The compounds below were run on PLAAT2–5 (assay: gel-based competitive ABPP, statements for all tested PLAAT members). Details: 10 μM inhibitor, 30 min; active = residual protein labeling ≤50%.
Type: biochemical, human
How it was run: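 Human PLAAT cDNA (C-terminal FLAG, pcDNA3.1) was PEI-transfected into HEK293T; cytosol came from a 100,000g spin. Cytosol was preincubated with test compound (30 min, rt), then MB064 (20 min, rt). Conditions: PLAAT2 0.25 μg/μL, 250 nM; PLAAT3 0.5 μg/μL, 250 nM; PLAAT4/5 1 μg/μL, 500 nM. In-gel fluorescence was normalized to Coomassie, in triplicate. Single-concentration screen or IC50 from dose–response curves.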

| SMILES | activity on PLAAT2–5 (in words) |
| --- | --- |
| O=C(NCc1ccccc1)C(F)(F)C(O)CCc1ccccc1 (stereo not drawn) [Compound 3] | inactive |
| CCOC(=O)C(F)(F)C(O)CCc1ccccc1 (stereo not drawn) [Compound 4] | inactive |
| CN(CCc1ccccc1)C(=O)C(=O)CCc1ccc(Cl)cc1 [Compound 12] | complete loss of activity |
| O=C(CCc1ccc(Cl)cc1)C(=O)N1CCCCC1 [Compound 13] | did not show any activity |
| CN(C)C(=O)C(=O)CCc1ccc(Cl)cc1 [Compound 14] | did not show any activity |
| O=C(CCc1ccc(Cl)cc1)C(=O)N1CCOCC1 [Compound 15] | did not show any activity |
| CN1CCN(C(=O)C(=O)CCc2ccc(Cl)cc2)CC1 [Compound 16] | did not show any activity |
| COCCN(CCOC)C(=O)C(=O)CCc1ccc(Cl)cc1 [Compound 17] | did not show any activity |
| CCN(CCc1ccccc1)C(=O)C(=O)CCc1ccc(Cl)cc1 [Compound 22] | did not show any activity |
| O=C(NCCc1ccccc1)C(O)CCc1ccc(Cl)cc1 (stereo not drawn) [Compound 23, 4-(4-Chlorophenyl)-2-hydroxy-N-phenethylbutanamide] | no activity |

Same assay, conditions: focused library screen

| SMILES | hit potency for all tested PLAAT members (in words) |
| --- | --- |
| O=C(CCc1ccc(Cl)cc1)C(=O)NCCc1ccccc1 [Compound 1, 4-(4-Chlorophenyl)-2-oxo-N-phenethylbutanamide] | submicromolar |
| O=C(CCc1ccc(Cl)cc1)C(=O)NCCCCc1ccccc1 [Compound 2] | submicromolar |
